Sampled rows, rich in hits. Any-hit rate of the full collection: about 4.8%.
NALP1 inh: inhibitors of NALP1 inflammasome in yeast | inhibition, % at 10 µM | S. cerevisiae NALP1/ASC/caspase-1 growth, X-gal OD620, 72 h | actives 0.61% (n = 280,000) | AID 2071; in the data active = inhibition mostly above about 24%, no sharp cut-off; inactive = mostly below about 32%
NALP3 yeast inh: inhibitors of NALP3 inflammasome in yeast. inhibition, % at 10 µM. AID 2825. actives 0.39% (n = 330,000). Yeast reconstituted NLRP3/ASC/caspase-1, beta-gal luminescence, 24 h;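 active = inhibition of 50% or more; inactive = inhibition below 50%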
UCH37 inh: blocks the human deubiquitinase UCH37; Q9Y5K5; purified proteasome/UCH37, Ub-AMC cleavage fluorescence; inhibition, % (no concentration beside the values); actives 0.33% (n = 330,000); AID 588478;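 active = mean inhibition over replicate wells above about 20%, limit read from the data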
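Schedule: 30 min plus 25 min, room temperature / Material: human UCH37 within purified proteasomes / Technique: AMC fluorescence intensity at 355/460 nm / Buffer or medium: pH 7.4 Tris-HCl (50 mM) with ovalbumin, ATP-MgCl2, DTT / Controls: wells without proteasome as full block, compound-free enzyme plus substrate as uninhibited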
Calb FLC: affects C. albicans growth with fluconazole; actives 0.57% (n = 300,000); C. albicans CaCi-2 + fluconazole, Alamar Blue growth, 48 h; AID 1979; growth inhibition, % (no concentration beside the values);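 active = growth inhibition above about 58% in most replicates, limit read from the data, passing the limit was not always enough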;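 also: all wells also contain fluconazole at 8 µg/ml as a sub-toxic cotreatment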
ALR inh: inhibitors of human sulfhydryl oxidase ALR; purified ALR, DTT oxidation, H2O2 HRP-luminol luminescence; actives 3.8% (n = 290,000); inhibition, % (test concentration not listed);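 active = mean replicate inhibition above about 79%, with every replicate also reaching it, limit read from the data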
ATG4B inhibitor: ATG4B (human) cysteine protease inhibition; Q9Y4P1; ATG4B cleavage of LC3-PLA2, NBD-HPC fluorescence, 1 h; inhibition, % at 8.33 µM; actives 0.51% (n = 340,000); AID 504462; in the data active = inhibition above about 40%
Target sequence (Q9Y4P1 whole entry, looked up): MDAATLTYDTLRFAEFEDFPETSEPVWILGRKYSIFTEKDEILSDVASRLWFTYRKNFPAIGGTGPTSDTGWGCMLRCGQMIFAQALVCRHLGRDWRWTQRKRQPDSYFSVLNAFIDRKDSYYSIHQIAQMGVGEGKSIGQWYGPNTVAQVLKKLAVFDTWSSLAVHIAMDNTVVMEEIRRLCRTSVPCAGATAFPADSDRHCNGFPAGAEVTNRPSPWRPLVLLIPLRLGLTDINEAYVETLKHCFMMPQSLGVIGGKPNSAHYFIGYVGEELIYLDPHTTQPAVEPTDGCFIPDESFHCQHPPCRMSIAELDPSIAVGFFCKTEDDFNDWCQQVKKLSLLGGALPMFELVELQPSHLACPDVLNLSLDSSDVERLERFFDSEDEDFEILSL
Each line names hits and unclear results; the compound was inactive in the other large screens.

O=C(Cc1ccccc1)NN=Cc1cccs1	none (no result: NALP1 inh, NALP3 yeast inh, Calb FLC, ALR inh, ATG4B inhibitor)
C=CCn1c(-c2ccc(Cl)cc2)c[nH]c1=S	ALR inh 97.1
CCN(CC)c1ccc(NS(=O)(=O)c2ccc(-c3ccc(=O)[nH]n3)o2)c(C)c1	ALR inh 99.6
COCCN(C(=O)CSc1nnc(-c2cccc(C)c2)n1C)c1c(N)n(Cc2ccccc2)c(=O)[nH]c1=O	Calb FLC 113
CC1CCN(c2ccc(C(F)(F)F)cc2N)CC1	ALR inh 98
CCCOc1ccc(C(=O)CCN2CCCCC2)cc1	none (no result: Calb FLC)
O=C(NCCc1ccccc1)c1ccnc(C=NO)c1	none (no result: NALP1 inh, NALP3 yeast inh, Calb FLC, ALR inh, ATG4B inhibitor)
CC1(C)C(=O)OC(c2cc(Br)ccc2O)C(C)(C)C1=O (configuration not stated)	ALR inh 98
Cc1ccc(C=NNC(=S)NC2CCCCC2)o1	none (no result: NALP1 inh, NALP3 yeast inh, Calb FLC, ALR inh, ATG4B inhibitor)
CC(C)C(=O)OCC(=O)NCc1ccccc1Cl	none
Cc1ccnc(NS(=O)(=O)c2ccc(NS(=O)(=O)c3ccc([N+](=O)[O-])cc3)cc2)n1	none
CCCCOc1ccc(C(=O)O)cc1	NALP1 inh 19.9
CC(C)CCN1C(=O)c2ccc(C(=O)Nc3cc(C(=O)O)cc(C(=O)O)c3)cc2C1=O	none
O=C(/C=C/c1ccccc1[N+](=O)[O-])c1ccc(F)cc1	ALR inh 98
Cc1ccc(O)c(-c2cc(C(F)(F)C(F)F)nc(-c3ccccc3)n2)c1	none
Cc1occc1C(=O)NN=Cc1ccc(Br)s1	none (no result: NALP1 inh, NALP3 yeast inh, Calb FLC, ALR inh, ATG4B inhibitor)
CCCC(=O)NC(c1ccco1)c1cc([N+](=O)[O-])c2cccnc2c1O (configuration not stated)	Calb FLC 109
COc1ccc(C=NNc2nc(-c3cccc(S(=O)(=O)N4CCCC4)c3)cs2)cc1OC	none (no result: NALP1 inh, NALP3 yeast inh, Calb FLC, ALR inh, ATG4B inhibitor)
CC(C)(C)c1ccc(C(=O)NCC(=O)NN=Cc2cccnc2)cc1	none (no result: NALP1 inh, NALP3 yeast inh, Calb FLC, ALR inh, ATG4B inhibitor)
Nc1nc(N)c(N=O)c(OCC2CCCCC2)n1	ALR inh 92.5 (no result: Calb FLC)
C/C(CC(=O)Nc1ccc2ccccc2c1)=N\NC(=O)c1ccc(O)c(O)c1	ALR inh 99.4 (no result: UCH37 inh)
O=C(CSc1ncn[nH]1)Nc1nc(-c2ccccc2)cs1	UCH37 inh 28
Cc1cc([N+](=O)[O-])ccc1N1C(=O)c2ccc(C(=O)Nc3ccccc3C(=O)O)cc2C1=O	ALR inh 97.5
S=c1nc(-c2sccc2OCc2ccc(Cl)cc2Cl)[nH][nH]1	ALR inh 97
CC(C)CNC(=O)C(=O)N/N=C/c1cccs1	ALR inh 82.3 (no result: UCH37 inh)
CN(C)/C=N/c1nc(-c2ccc3c(c2)OCO3)cs1	ALR inh 97.5 (no result: UCH37 inh)
Cc1cccc(C=Nn2c(C)cc(C)c(C#N)c2=O)c1	none (no result: NALP1 inh, NALP3 yeast inh, Calb FLC, ALR inh, ATG4B inhibitor)
COc1cccc(C(=O)NNC(=O)c2ccc3ccccc3c2O)c1	Calb FLC 102.1 (no result: NALP1 inh)
O=C(C[n+]1ccccc1)N/N=C/c1cccs1	Calb FLC 94.7 (no result: UCH37 inh)
CC(OC(=O)C1=COCCO1)C(=O)Nc1ccccc1C#N (configuration not stated)	none
COc1cc(/C=N/NC(=O)C(C)n2nnc3ccccc32)ccc1O (configuration not stated)	ALR inh 97 (no result: UCH37 inh)
COC(=O)C(=NNc1ccccc1Cl)Sc1nnc(C(O)c2ccccc2)n1-c1ccccc1 (configuration not stated)	none (no result: NALP1 inh, NALP3 yeast inh, Calb FLC, ALR inh, ATG4B inhibitor)
COc1ccc(CCNc2ncnc3sc(C)cc23)cc1OC	Calb FLC 106.8 (no result: UCH37 inh)
CSc1nc2ccc(Nc3nc(N4CCOCC4)nc(N4CCOCC4)n3)cc2s1	ALR inh 98.3 (no result: Calb FLC)
CC(Oc1ccc2ccccc2c1)C(=O)NN=Cc1cccnc1 (configuration not stated)	none (no result: NALP1 inh, NALP3 yeast inh, Calb FLC, ALR inh, ATG4B inhibitor)
O=C(c1ccc2c(c1)OCO2)N1CCN=C1SCc1cccnc1	ALR inh 97.6
CCOC(=O)C(=NCCCN(C)C)NNc1ccc(Br)cc1	Calb FLC inconclusive, ALR inh 99.0
Cc1cccc(-c2nc(CS(=O)CC(=O)NCc3cccs3)c(C)o2)c1 (configuration not stated)	none (no result: ALR inh)
CCOc1c(Br)cc(C(N)=O)cc1OC	none
CSC1=NCCN1C(=O)c1ccc2c(c1)OCO2	none
CN(C)c1ccc(C(=O)Nc2nnc(C3=COCCO3)o2)cc1	none

From PubChem
